One assay relates to Melanoma cell. Description: Inhibitory activity against melanoma cell line. It counts as functional, cell-based. The following applies: for IC50: Homo sapiens, Melanoma cell.
Assay [1] concerns NCI-60 human tumor cell line panel (Homo sapiens). Description: Mean concentration causing inhibition of cell growth in the NCI-60 human tumor cell line panel.
In a further assay the test system is Colon cell. Briefly: Inhibitory activity against Colon cell line. As to conditions: Homo sapiens, Colon cell. It counts as functional, cell-based.
For assay [2], the system named is NCI-60 human tumor cell line panel (Homo sapiens). Briefly: Mean averaged concentration for total growth inhibition, which signifies cytostatic effect.
The subject of assay [3] is Panel leukemia (Carcinoma cell lines). Briefly: Inhibitory activity against leukemia cell line. It counts as functional, cell-based. The following applies: Homo sapiens, Panel leukemia (Carcinoma cell lines).
A further assay deals with Ovarian carcinoma cell. Description: Inhibitory activity against ovarian cell line. As to conditions: Homo sapiens, Ovarian carcinoma cell. It counts as functional, cell-based.
In the next assay the test system is Breast carcinoma cell. Description: Inhibitory activity against breast cell line. The class given is functional, cell-based. The following applies: for IC50: Homo sapiens, Breast carcinoma cell.
For assay [4], the system named is non-small-cell lung cancer cell lines (Homo sapiens). Briefly: Inhibitory activity against non-small-cell lung cancer cell lines. The following applies: Homo sapiens.
The test system of the next assay is Prostate cell. Briefly: Inhibitory activity against prostate cell line. The following applies: Homo sapiens, Prostate cell. The class given is functional, cell-based.
The test system of a further assay is Renal cell. Description: Inhibitory activity against renal cell line. It counts as functional, cell-based. As to conditions: for IC50: Homo sapiens, Renal cell.
In another assay the test system is 3Y1 cell line. Briefly: Cytotoxicity in 3Y1 cells. The class given is functional, Rattus norvegicus. On the set-up: unit not given here. An outline of the steps: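 Rat normal fibroblast 3Y1 cells grown in Dulbecco's modified MEM with 10% fetal calf serum, 5% CO2, humidified. Exponentially growing cells exposed to compounds for 24 h. Relative cell number = cell number at 24 h per initial cell number at 0 h × 100; DNA content distribution read by laser scanning cytometry.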

The subject of the next assay is CNS cell. Briefly: Inhibitory activity against CNS cell line. The class given is functional, cell-based. As to conditions: for IC50: Homo sapiens, CNS cell.
Assay [5] concerns NCI-60 human tumor cell line panel (Homo sapiens). Briefly: Cytostatic effect in NCI-60 human tumor cell lines. The arrangement: unit not given here.

`COc1cc(CN2C(=O)[C@@H]3CCCN3C(=O)[C@@H]2Cc2c[nH]c3ccccc23)cc(OC)c1O`: the half-inhibitory concentration (IC50) in the assay with Melanoma cell was 95.5 µM; in the assay with Colon cell, 87.1 µM; in assay [3], 64.6 µM; with Ovarian carcinoma cell, greater than 100 µM; with Breast carcinoma cell it was 95.5 µM; in [4] it was 87.1 µM. Moreover, the IC50 in the assay with Prostate cell, with Renal cell and in the assay with CNS cell was greater than 100 µM throughout. Halving of growth in assay [1] (Homo sapiens, NCI-60 panel) (GI50) required 91.2 µM. Further, in [2], the TGI is greater than -4. This compound also yielded an LC50 in the assay with 3Y1 cell line greater than -4.

For the compound `COc1cc([C@H]2c3[nH]c4ccccc4c3C[C@H]3C(=O)NCC(=O)N23)cc(OC)c1OC` (relative stereo), the IC50 with Melanoma cell is greater than 100 µM; in the assay with Colon cell, greater than 100 µM; in assay [3] it was 72.4 µM; in the assay with Ovarian carcinoma cell it was greater than 100 µM; with Breast carcinoma cell, 93.3 µM; in assay [4] it was greater than 100 µM. Moreover, the IC50 in the assay with Prostate cell was greater than 100 µM; with Renal cell, 95.5 µM; with CNS cell, greater than 100 µM. Besides, it took 95.5 µM to inhibit growth in [1] (Homo sapiens, NCI-60 panel) by half (GI50). This compound also registered a TGI in [5] greater than -4. The same compound came in with an LC50 with 3Y1 cell line greater than -4.

In the case of `CC(C)=CCN1C(=O)[C@@H]2CCCN2C(=O)[C@@H]1Cc1c[nH]c2ccccc12` (stereo in doubt), the half-inhibitory concentration (IC50) with Melanoma cell is greater than 100 µM; with Colon cell it was 95.5 µM; in assay [3], 61.7 µM; in the assay on Ovarian carcinoma cell, greater than 100 µM; in the assay with Breast carcinoma cell, 89.1 µM; in assay [4], 97.7 µM. Also, the IC50 in the assay with Prostate cell, in the assay with Renal cell and in the assay on CNS cell was greater than 100 µM throughout. Besides, in assay [1] (Homo sapiens, NCI-60 panel), halving of growth (GI50) required 85.1 µM. This compound came in with a TGI in assay [5] of -4.01. The same compound returned an LC50 with 3Y1 cell line greater than -4.

Regarding `CC(C)=C[C@H]1c2[nH]c3ccccc3c2C[C@H]2C(=O)N3CCC[C@H]3C(=O)N21` (stereo in doubt; 3) [DEMETHOXYFUMITREMORGIN C], the “Log IC50” value is -4.32 with Melanoma cell (melanoma cell), -4.43 in the assay with Breast carcinoma cell (breast carcinoma cell), -4.61 with Renal cell (renal cell) and -4.36 in the assay with CNS cell (cns cell). The same compound had a GI50 in assay [1] of 43.7 µM. Further, the IC50 is 53.7 µM in the assay with Colon cell; 34.7 µM in [3]; 70.8 µM in the assay on Ovarian carcinoma cell; 52.5 µM in assay [4]; 50.1 µM in the assay on Prostate cell. In assay [5], this compound yielded a TGI of -4.02. Moreover, the LC50 in the assay with 3Y1 cell line is on record as greater than -4.

These data come from ChEMBL document CHEMBL1132918, “Synthesis and evaluation of tryprostatin B and demethoxyfumitremorgin C analogues” (J Med Chem, 2000).
